In paper PMC3417756 (Bioorganic & medicinal chemistry, 2012):

Key:
[1] = MTT cytotoxicity assay in murine macrophage cells; assay type: cell-based; conditions: mouse, RAW 264.7 murine macrophage cells
RAW 264.7 cells = experiment: MTT cytotoxicity assay in murine macrophage cells; assay type: cell-based
iNOS = experiment: qPCR of LPS-induced iNOS expression in RAW264.7 cells; assay type: cell-based, mouse; conditions: concentrations up to 10 μM; data not shown
How it was run: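 RAW264.7 cells were co-treated with LPS (100 ng/mL) and compound at 0.01–10 μM. Total RNA (0.5 μg) was DNase I-treated and reverse transcribed, and cDNAs were pooled per condition. SYBR Green real-time PCR array was normalised to GAPDH. Data come from three independent experiments and were compared by one-way ANOVA (p<0.05).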

NF-κB = experiment: LPS-induced NF-κB luciferase reporter assay in RAW264.7 cells; assay type: cell-based; conditions: Mus musculus, RAW264.7, read-out: inhibition of NF-κB
How it was run: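 RAW264.7 cells stably transfected with an NF-κB luciferase reporter were seeded at 5 × 10^4 cells per well in 96-well plates. After 24 h recovery, cells were exposed to test compound plus LPS (100 ng/mL) for 18 h. Lysates were mixed with luciferase assay reagent and luminescence was read. IC50 is given as mean ± SE, n = 3.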

[2] = system: nitric oxide (NO) production; experiment: Griess assay of LPS stimulated nitric oxide production in RAW264.7 cells; assay type: cell-based, murine; conditions: concentrations up to 10 μM
How it was run: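 RAW264.7 cells were plated in RPMI1640 and held 24 h at 37 °C. Medium was replaced, then compound and E. coli 055:B5 LPS were added. Culture supernatant was reacted with Griess reagent (0.5% sulfanilamide, 0.05% N-1-naphthylethylenediamine dihydrochloride, 2.5% H3PO4) for 30 min at room temperature in the dark. Absorbance was read at 530 nm and converted to nitrite using a sodium nitrite standard curve.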

phosphorylation of IκBα = experiment: Western blot analysis of phosphorylation of IκBα in RAW264.7 cells; assay type: cell-based, mouse; conditions: increasing concentrations, in the presence of LPS, 4 hr
How it was run: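 Cells were grown to near confluency and dosed with LPS plus compound at 37 °C. Lysates were made in SDS/2-mercaptoethanol loading buffer, sonicated 15 s and heated at 99.9 °C for 5 min. Proteins were run on 4–15% polyacrylamide SDS gels and transferred to membrane, which was blocked with 5% milk for 1 h. Probes were anti-phospho-IκB and anti-IκB (1:1000) with HRP secondary (1:3000, 1 h, room temperature), detected by chemiluminescence on X-ray film; β-actin served as control.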

HCT-116 cells = experiment: Human colon tumor HCT-116 cytotoxicity assay; assay type: cell-based; conditions: HCT-116, read-out: IC50 HCT-116

Row | SMILES | IC50 at 18 h [1] [µM] | cytotoxicity to RAW 264.7 macrophage immune cells (in words) (RAW 264.7 cells) | effect on iNOS expression (iNOS) | IC50 (NF-κB) [µM] | inhibition of LPS stimulated NO production [2] | IκBα phosphorylation (phosphorylation of IκBα) | IC50 (HCT-116 cells) [µM]
1 | CC1=C(O)C(=O)C=C2C1=CC=C1[C@@]2(C)CC[C@@]2(C)[C@@H]3C[C@](C)(C(=O)O)CC[C@]3(C)CC[C@]12C [compound 5, celastrol, reference compound] | > 50 |  |  |  |  |  | 
2 | CCCCCCCCCCCCCC(=O)O[C@H]1CC[C@H](NC(=O)[C@H](OC)[C@H](O)[C@@H](O)[C@H](O)/C=C/C(C)C)C(=O)NC1 [compound 6, bengamide A] | > 50 | without cytotoxicity | Neither 6 nor 7 showed NO inhibition activity or an effect on iNOS expression | 0.08 | Neither 6 nor 7 showed NO inhibition activity | clear decrease in the levels of observed IκBα phosphorylation | 
3 | CCCCCCCCCCCCCC(=O)O[C@H]1CC[C@H](NC(=O)[C@H](OC)[C@H](O)[C@@H](O)[C@H](O)/C=C/C(C)C)C(=O)N(C)C1 [compound 7, bengamide B] | > 50 | without cytotoxicity | Neither 6 nor 7 showed NO inhibition activity or an effect on iNOS expression | 0.09 | Neither 6 nor 7 showed NO inhibition activity | clear decrease in the levels of observed IκBα phosphorylation | 
4 | CO[C@@H](C(=O)N[C@H]1CCCCNC1=O)[C@H](O)[C@@H](O)[C@H](O)/C=C/C(C)C [compound 8, bengamide E] | > 50 |  |  |  |  | clear decrease in the levels of observed IκBα phosphorylation | 
5 | CO[C@@H](C(=O)N[C@H]1CC[C@@H](OC(=O)C2CCCCC2)CN(C)C1=O)[C@H](O)[C@@H](O)[C@H](O)/C=C/C(C)(C)C [compound 12, LAF 389, reference compound] | > 50 |  |  |  |  |  | 
6 | CCC(C)/C=C/[C@@H](O)[C@H](O)[C@@H](O)[C@@H](OC)C(=O)N[C@H]1CCCCNC1=O (stereo partly shown) [compound 13, bengamide E’] | > 50 |  |  |  |  |  | 
7 | CCC(C)/C=C/[C@@H](O)[C@H](O)[C@@H](O)[C@@H](OC)C(=O)N[C@H]1CCCCN(C)C1=O (stereo partly shown) [compound 14, bengamide F’] | > 50 |  |  |  |  |  | 5.1
